The record followed here is ChEMBL document CHEMBL3596157, “Heteroaromatic analogs of the resveratrol analog DMU-212 as potent anti-cancer agents” (2015).

Common to all, as to type: functional
Test [1] can be described thus: Growth inhibition of human SF295 cells after 48 hrs by SRB assay. As to conditions: SF-295, 48 h. The method in brief:
(§1)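 NCI-60 panel screen. Cells exposed for 48 h to five concentrations (10−4, 10−5, 10−6, 10−7 and 10−8 M). Sulforhodamine B optical density is read just before compound addition (time zero) and after 48 h, for both treated and vehicle-control wells. Percent growth is calculated against control. GI50 is the concentration giving a 50% reduction in net cell growth relative to cell numbers on day 0.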
On the technique in general: Sulforhodamine B stains cellular protein and so reports cell mass.

Test [2] concerns KM12. Nature of the test: Growth inhibition of human KM12 cells after 48 hrs by SRB assay. To be noted: KM12, 48 h. In a few lines: as §1
Test [3] has as its system SK-MEL-28. Nature of the test: Growth inhibition of human SK-MEL-28 cells after 48 hrs by SRB assay. To be noted: SK-MEL-28, 48 h. In a few lines:
as §1

Test [4] deals with SF-268. Kind of test: Growth inhibition of human SF268 cells after 48 hrs by SRB assay. As to conditions: SF-268, 48 h. In a few lines:
as §1

For test [5], the system named is HCT-116. Kind of test: Growth inhibition of human HCT116 cells after 48 hrs by SRB assay. As to conditions: HCT-116, 48 h. In a few lines:
as §1

Test [6] relates to TK-10. Nature of the test: Growth inhibition of human TK10 cells after 48 hrs by SRB assay. As to conditions: TK-10, 48 h. In a few lines:
(§2)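 NCI-60 panel cells; preliminary single-dose screen at 10−5 M, then five-dose testing at 10−4 to 10−8 M (tenfold steps) with 48 h exposure. SRB-stained optical density read before compound addition (time zero), after 48 h with compound, and with vehicle control. Percent growth is calculated against control. GI50 is the concentration giving 50% reduction in net growth relative to day-0 cell number.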

Test [7] deals with DU-145. Nature of the test: Growth inhibition of human DU145 cells after 48 hrs by SRB assay. To be noted: DU-145, 48 h. The method in brief:
as §1

A short description of test [8]: Growth inhibition of human RPMI8226 cells after 48 hrs by SRB assay. As to conditions: RPMI-8226, 48 h. The method in brief: as §1
A short description of test [9]: Growth inhibition of human SF539 cells after 48 hrs by SRB assay. To be noted: SF-539, 48 h. In a few lines: as §1
Test [10] has as its system OVCAR-8. Nature of the test: Growth inhibition of human OVCAR8 cells after 48 hrs by SRB assay. As to conditions: OVCAR-8, 48 h. The method in brief: as §1
The nature of test [11]: Growth inhibition of human COLO205 cells after 48 hrs by SRB assay. To be noted: COLO 205, 48 h. The method in brief:
as §1

Test [12] deals with ACHN. Nature of the test: Growth inhibition of human ACHN cells after 48 hrs by SRB assay. In a few lines: as §1
Test [13] has as its system SK-OV-3. Kind of test: Growth inhibition of human SKOV3 cells after 48 hrs by SRB assay. To be noted: SK-OV-3, 48 h. The method in brief:
as §1

Test [14] has as its system UO-31. Nature of the test: Growth inhibition of human UO31 cells after 48 hrs by SRB assay. As to conditions: UO-31, 48 h. In a few lines:
as §2

Test [15] deals with NCI-H226. Nature of the test: Growth inhibition of human NCI-H226 cells after 48 hrs by SRB assay. To be noted: NCI-H226, 48 h. The method in brief:
as §1

As a reminder, the GI50 is the concentration giving 50% growth inhibition. Lower therefore signals more potent growth inhibition. Take `COc1cc(/C=C/c2cc3ccccc3o2)cc(OC)c1OC`: the GI50 is 356 nM in test [1]; 508 nM in test [2]; 837 nM in test [3]; 861 nM in test [4]; 522 nM in test [5]; 8460 nM in test [6]. For the same molecule, the GI50 in [7] was 1860 nM; in test [8], 700 nM; in test [9], 273 nM; in test [10], 2050 nM; in [11], 406 nM; in test [12], 863 nM. The GI50 in [13] was 656 nM; in test [14], 1150 nM; in test [15], 1100 nM.
